Measured values reported in ChEMBL document CHEMBL2331368, “Inhibitors of HIV-1 attachment. Part 9: an assessment of oral prodrug approaches to improve the plasma exposure of a tetrazole-containing derivative” (Bioorg Med Chem Lett, 2013).
pEC50: −log10 of the molar value.

How the values were obtained:
[1] = Plasma concentration in rat at 5 mg/kg, po at 120 mins; type: ADME, organism-based; design: dose 5 mg/kg, route oral
Procedure, shortened: (§1)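 Rats received 5 mg/kg orally in 90% PEG 400/10% EtOH. The parent tetrazole concentration in plasma was measured at 30 and 120 min after dosing. Each value is the average of two rats.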

[2] = Plasma concentration in rat at 5 mg/kg, po at 30 mins; type: ADME, organism-based; design: dose 5 mg/kg, route oral; procedure, shortened: as §1
[3] = system: Human immunodeficiency virus 1; assay: Antiviral activity against HIV1 JRFL pseudotyped virions infected in HeLa CD4 CCR5 cells after 48 hrs by luciferase assay; type: functional, organism-based; details: Human immunodeficiency virus 1, JRFL, HeLa-CD4/CCR5, 48 h
Procedure, shortened: (§2)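 EC50s came from a single-cycle infectivity assay with HIV JRFL pseudotyped virus. CC50s were determined by the method described in an earlier report. Values are means of two or more experiments.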

[4] = Oral bioavailability in rat at 5 mg/kg; type: ADME, organism-based; details: in vivo
Procedure, shortened: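 Rat pharmacokinetics used 90% PEG 400/10% EtOH as vehicle. The IV dose was 1 mg/kg and the oral dose 5 mg/kg.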

[5] = Half life in human liver microsomes assessed in presence of NADPH; type: ADME, Microsome
[6] = Cytotoxicity against human HeLa cells by XTT assay; type: cell-based; procedure, shortened: as §2
Caco-2 = assay: Permeability across human Caco2 cells at pH 6.5; type: ADME, cell-based; details: caco-2, pH 6.5
Liver microsomes = assay: Prodrug conversion in human liver microsomes assessed as formation of 1-(4-benzoylpiperazin-1-yl)-2-(4-fluoro-7-(2H-tetrazol-5-yl)-1H-indol-3-yl)ethane-1,2-dione in absence of NADPH after 5 mins; type: ADME, Microsome
[7] = Permeability across human Caco2 cells assessed as drug recovery at pH 6.5; type: ADME, cell-based; details: caco-2, pH 6.5, read-out: Drug recovery

concentration at 2 h [1] [ng/mL] | concentration at 0.5 h [2] [ng/mL] | pEC50 [3] | bioavailability [4] [%] | half-life [5] [min] | permeability (Caco-2) | Drug metabolism (Liver microsomes) | recovery [7] [%] | SMILES | CC50 [6] [nM]
25 | 19 | 7.47 | – | – | – | – | – | O=C(C(=O)N1CCN(C(=O)c2ccccc2)CC1)c1c[nH]c2c(-c3nn[nH]n3)ccc(F)c12 | –
– | – | – | 11 | – | – | – | – | O=C(O)c1c(Cc2ccc(-c3ccccc3-c3nn[nH]n3)cc2)c(C2CC2)nc2ccccc12 | –
– | – | – | 39 | – | – | – | – | CC(C)C(OC(=O)C(C)(C)C)n1nnc(-c2ccccc2-c2ccc(Cc3c(C4CC4)nc4ccccc4c3C(=O)O)cc2)n1 (configuration not stated) | –
207 | 72 | 7.70 | – | 12 | – | – | – | Cn1nnc(-c2ccc(F)c3c(C(=O)C(=O)N4CCN(C(=O)c5ccccc5)CC4)c[nH]c23)n1 | > 300000
13 | 60 | 6.72 | – | – | ND(Insoluble) | Active | – | CC(C)(C)C(=O)OCn1nnc(-c2ccc(F)c3c(C(=O)C(=O)N4CCN(C(=O)c5ccccc5)CC4)c[nH]c23)n1 | 228000
378 | 261 | 7.22 | – | – | – | Active | < 70 | CC(=O)OCn1nnc(-c2ccc(F)c3c(C(=O)C(=O)N4CCN(C(=O)c5ccccc5)CC4)c[nH]c23)n1 | 36000
